Compound activity from PubChem BioAssay.
L major viab = Leishmania major promastigote growth inhibition, primary screen | Leishmania major promastigotes, resazurin fluorescence viability | inhibition, % at 10 µM | actives 9% (n = 200,000) | AID 1063, 2008; in the data active means inhibition above about 50%;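 further: promastigotes grown with compound for 44 hours at 28 °C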
Calb FLC = C. albicans growth inhibition with fluconazole, primary screen, CaCi-2 strain, Alamar Blue fluorescence | growth inhibition, % (concentration not given with the values) | AID 1979, 2009 | C. albicans CaCi-2 + fluconazole, 48 h | actives 0.57% (n = 300,000);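 active means growth inhibition above about 58% in most replicates, limit read from the data, passing the limit was not always enough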;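 further: all wells also contain fluconazole at 8 µg/ml as a sub-toxic cotreatment; 0% = median of DMSO wells and 100% = median of geldanamycin control wells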
T cruzi inh = inhibitors of intracellular T. cruzi growth, primary screen, luminescence, NIH3T3 host cells | T. cruzi beta-gal in NIH3T3, 90 h | inhibition, % (concentration not given with the values) | actives 1.4% (n = 300,000);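 active means mean inhibition across valid replicates above about 55%, limit read from the data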;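 further: signal also drops with host cell toxicity which is not excluded here; 0% = plate median of DMSO wells and 100% = zero luminescence signal; higher percent means less beta-gal luminescence so fewer parasites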
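System: mouse NIH/3T3 fibroblasts infected with β-gal-expressing T. cruzi Tulahuen C4 / Input: NIH/3T3 cells, 5,000 per well / Buffer or medium: Low-serum DMEM with 2% FBS / Probe or stimulus: 5000 reporter trypomastigotes per well / Schedule: ≥90 h infection period, 3 h prior cell attachment / Measured by: GalScreen luminescence, 60 min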
NLRP3 yeast inh = NALP3 inflammasome inhibitors in reconstituted yeast, primary screen, luminescence, uHTS; Yeast reconstituted NLRP3/ASC/caspase-1, beta-gal luminescence, 24 h; inhibition, % at 10 µM; actives 0.39% (n = 330,000);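 active means inhibition of 50% or more; inactive means inhibition below 50%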;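 further: plate controls were induced DMSO wells for no effect and uninduced yeast grown without galactose for full effect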
PolyA inhibitor = polyadenylation inhibitors in yeast reporter cells, primary screen, luminescence, S. cerevisiae. AID 1875, 2009. activity score, % at 12 µM. actives 0.02% (n = 300,000). S. cerevisiae SKY197-pL101 polyadenylation reporter, beta-gal luminescence; efflux-impaired pdr1/pdr3 knockout yeast; score 100 = 6 SD above DMSO;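 active means lowest replicate activity score at least 50, where 100 means six control SD above control mean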;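 further: yeast exposed to compound for 9 h at 30 °C; higher score means more reporter readthrough which indicates perturbed polyadenylation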
NALP1 inh = NALP1 inflammasome inhibitors in reconstituted yeast, colorimetric, S. cerevisiae, triplicate retest. S. cerevisiae NALP1/ASC/caspase-1 growth, X-gal OD620, 72 h. inhibition, % at 10 µM. actives 0.61% (n = 280,000). AID 2071, 2009; in the data active means inhibition mostly above about 24%, no sharp cut-off; inactive means mostly below about 32%
Active calls of the source: *; u = inconclusive; x = no result shown. The sample as a whole holds a higher share of hits than the screen did.

SMILES | L major viab | Calb FLC | T cruzi inh | NLRP3 yeast inh | PolyA inhibitor | NALP1 inh
Brc1ccccc1Cn1c(-c2cscn2)nc2ccccc21 | 29.1 | 38.4 | -0.9 | -33.2 | -5.9 | -6.6
O=C(Oc1cccc2cccnc12)c1ccc(Br)o1 | -1.8 | 3.1 | -21.1 | 11.8 | 16.8 | 4.1
Cc1cc(C)c(C(=O)/C=C/c2ccc(C(C)C)cc2)c(=O)[nH]1 | 84.2* | 0.1 | 16.1 | 23.6 | -15.2 | 10.2
NC(=O)c1ccsc1NC(=O)COC(=O)CCOc1ccccc1 | x | 0.2 | 4.8 | -2.0 | -0.9 | -1.4
COc1ccc(C(=O)NC(=S)N(Cc2ccccc2)Cc2ccccc2)cc1 | 89.8* | 23.4 | 51.8 | 21.6 | -8.6 | 7.7
COc1ccc(NC(=O)c2cccc(NC(=O)C(C)C)c2)c([N+](=O)[O-])c1 | 73.0* | -3.8 | -0.7 | 25.5 | 7.4 | 28.8
COC(=O)c1cc(-c2ccc(OC)cc2F)nc2nc(SC)[nH]c(=O)c12 | x | 1.2 | -9.8 | -7.5 | -12.8 | 1.0
O=C(COC(=O)CC1CC2CCC1C2)Nc1ccc(Cl)c(S(=O)(=O)N2CCOCC2)c1 (configuration not stated) | x | x | x | 5.5 | x | x
CC1=C(C(=O)OCCOC(C)C)C(c2cc3c(cc2Br)OCO3)CC(=O)N1 (configuration not stated) | 98.3* | 2.2 | 8.3 | 13.9 | -23.3 | -4.7
O=C(c1ccccc1)c1ccc(OCCOCCN2CCN(Cc3ccccc3)CC2)cc1 | 56.1* | -18.1 | 51.1 | 17.0 | -23.0 | 38.0*
Cc1cc(F)ccc1S(=O)(=O)NCC(c1cccnc1)N1CCc2ccccc21 (configuration not stated) | x | 3.3 | 42.2 | 1.9 | -2.6 | 17.3
COc1ccc(NS(=O)(=O)c2cccc(NC(=O)CCC(=O)c3cccs3)c2)cc1 | -1.7 | -7.4 | 1.9 | 8.1 | -1.0 | 29.5
CCCn1c(=N)n(CC(=O)c2ccc([N+](=O)[O-])cc2)c2ccccc21 | 64.0* | 98.9* | 28.5 | 6.9 | -12.1 | 9.8
CCN1CCN(C(=S)Nc2ccc3nc(N4CCN(C)CC4)cc(C)c3c2)CC1 | 67.1* | 0.5 | 21.8 | 2.4 | -5.3 | -23.4
Cc1cc(Cn2nnc(-c3ccc(Br)cc3)n2)cc(C)c1O | x | x | x | 15.1 | x | x
CC(C)n1c(/C=C/c2ccccc2)nc2ccccc21 | 50.4* | -27.3 | 0.3 | 37.9 | -5.6 | 30.4
CCOC(=O)c1c(CN(C)C)n(C)c2ccc(OC(C)=O)cc12 | 67.4* | -0.1 | -7.8 | -8.5 | -1.9 | 11.0
Cc1nc(NS(=O)(=O)c2cccs2)c2c3c(sc2n1)CCC3 | -1.4 | u | -13.4 | 8.0 | 4.0 | 12.0
Cc1ccc(O)c(C(=O)CC(=O)c2ccccc2Cl)c1 | 95.5* | 108.1* | 12.4 | 25.0 | -26.8 | 0.9
Cc1ccc(C)n1-c1ccc(NC(=O)c2ccccc2)cc1 | 58.4* | -3.5 | -9.0 | 4.1 | 3.0 | 38.7
Cc1ccccc1Cn1c(=N)n(CC(=O)c2ccc([N+](=O)[O-])cc2)c2ccccc21 | 99.9* | x | x | x | x | 51.5
COc1cccc(CNC(=O)CSCC(=O)Nc2cc(C)on2)c1 | x | -3.3 | -14.2 | 8.9 | 3.9 | x
Brc1ccc(CNc2ccc3ncccc3c2)cc1 | x | 55.2 | 35.3 | 11.1 | 4.1 | 13.8
COc1ccc(N(C(=O)c2ccccc2OC(C)=O)C(C)C2CC2)cc1 (configuration not stated) | 99.8* | 1.2 | -4.3 | 0.3 | -2.9 | x
COc1ccc(NS(=O)(=O)c2cc(NC(=O)c3ccco3)ccc2N2CCCC2)cc1 | 82.3* | 7.4 | 8.4 | 8.4 | 0.2 | 19.6
SMILES | L major viab | Calb FLC | T cruzi inh | NLRP3 yeast inh | PolyA inhibitor | NALP1 inh
CCN(CC(=O)NCc1ccc(F)cc1)C(=O)CN1CCN(c2cc(Cl)ccc2C)CC1 | x | -17.8 | 17.5 | 10.4 | 6.2 | 10.5
CC(NC(=O)c1cccc(N(C)C)c1)c1ccc(-n2ccnc2)cc1 (configuration not stated) | x | 1.3 | 15.1 | 7.2 | 1.8 | 1.8
COC(=O)c1ccc(C)c(NS(=O)(=O)c2ccc(OC)c(OC)c2)c1 | 100.0* | 47.1 | -11.4 | 11.6 | -14.8 | 5.0
O=C(c1ccc(Cl)nc1)c1cccs1 | x | 1.5 | -15.0 | 11.5 | 16.1 | x
O=C1c2ccccc2C2(c3ccccc3)N1CCN2C(=O)C(Cl)(Cl)Cl (configuration not stated) | x | -3.6 | 1.1 | -1.4 | 7.3 | -9.5
CCCOc1ccc(N2C(=O)CC(SC(=N)N3N=C(c4ccccc4)CC3c3ccccc3)C2=O)cc1 (configuration not stated) | 98.4* | -0.5 | 68.1* | 2.3 | -12.6 | 1.7
Cc1ccc(N2CCN(C3=NC(=O)C(Cc4ccccc4)S3)CC2)cc1 (configuration not stated) | 38.6 | 9.8 | 2.5 | 13.7 | 4.0 | 24.5
COc1cccc(/C=C/C(=O)NNC(=O)CCN2CCN(Cc3ccccc3)CC2)c1 | x | -1.4 | 5.0 | 7.0 | 20.9 | x
